The values that follow come from PMC3457677 (International Journal of Nanomedicine, 2012).

By AUC(0-inf) is commonly meant the area under the concentration-time curve extrapolated to infinity. A high value points to more exposure. A word on the MRT: it is the average time that molecules of a dose stay in the body. By Vd is commonly meant the apparent volume that relates the amount in the body to the concentration in plasma or blood. Higher therefore signals wide distribution into tissue. As usually defined, the clearance is the volume of plasma or blood freed of the substance per unit of time. High values mean a high capacity for elimination, low ones a low capacity for elimination. What is called half-life is the time needed for the level to fall by half in the phase considered. The low end stands for fast loss, the high end for slow loss.

SMILES strings stand for the structures. Values after ≈ are worked out from the molar mass of the structure shown.

For series [1] the following is noted: cited from earlier work.
The test system of series [2] is human breast adenocarcinoma with estrogen receptor (MCF7) cell line. Description: MTT cytotoxicity assay. The settings on record: MCF7, 72 h, read-out: IC50 (μg/mL) on cell lines MCF7. The series is classed as cell-based. In a few lines: (§1)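 Cells were grown in DMEM with 10% FBS and 1% antibiotics at 37°C under 5% CO2 and seeded in 96-well plates at 5 × 10^4 cells/well (A549: 5 × 10^3) until confluent. Free or SLN-encapsulated compound was added for 72 h. After a PBS wash, MTT (25 μg/mL) was given for 2 h, formazan was dissolved in DMSO and read at 550 nm. IC50 came from a four-parameter logistic fit; n = 6.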

The subject of series [3] is human oral squamous cell carcinoma (Ca9-22) cell line. Description: MTT cytotoxicity assay. The settings on record: Ca9-22, 72 h, read-out: IC50 (μg/mL) on cell lines Ca9-22. The series is classed as cell-based. In a few lines: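 Ca9-22 cells grown in DMEM with 10% FBS and 1% antibiotics at 37°C, 5% CO2. Seeded at 5 × 10^4 cells/well and grown to confluence. Free or SLN-encapsulated test compound (added solution at 40 μg/mL) applied for 72 hours. After a PBS wash, MTT (25 μg/mL) for 2 h, then DMSO. Absorbance read at 550 nm; IC50 from a four-parameter logistic fit.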

In series [4] the test system is human hepatocellular liver carcinoma (HepG2) cell line. The experiment in a line: MTT cytotoxicity assay. The series is classed as cell-based. The settings on record: HepG2, 72 h, read-out: IC50 (μg/mL) on cell lines HepG2. The procedure, abridged: as §1
For orientation: Formazan colour is commonly taken as a measure of viable cells.

Series [5] relates to human lung carcinoma (A549) cell line. Description: MTT cytotoxicity assay. It counts as cell-based. The settings on record: A549, 72 h, read-out: IC50 (μg/mL) on cell lines A549. The procedure, abridged: as §1
Series [6] has as its system human breast adenocarcinoma (MDA-MB-231) cell line. The experiment in a line: MTT cytotoxicity assay. It counts as cell-based. The following applies: MDA-MB-231, 72 h, read-out: IC50 (μg/mL) on cell lines MDA-MB-231. The procedure, abridged:
as §1

A short description of series [7]: In vitro release study. It counts as physicochemical. The settings on record: pH 7.4 PBS containing 1% F-127. The procedure, abridged:
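Dialysis bags (MWCO 12,000–14,000 Da, pre-soaked 12 h in water) held 1 mL SLN suspension in 100 mL pH 7.4 phosphate buffer with 1% Pluronic F-127 (sink) at 37°C. At intervals, 1 mL receiver aliquots were withdrawn and replaced with fresh medium. Drug was quantified by C18 HPLC with electrochemical detection. Release percentage was fitted to kinetic models; n = 4.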

A short description of series [8]: Biodistribution in tissues and organs after intravenous administration. The following applies: Wistar rats, 4.7 mg/kg intravenous, 30 minutes. It counts as in vivo.
The conditions of series [9]: cited from earlier work. The source holds these as a separate data set.
A short description of series [10]: In vivo pharmacokinetics after intravenous bolus. The settings on record: male, Wistar, rat, plasma, 4.7 mg/kg. Also on record: species or system Wistar rats. In a few lines:
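Fasted male Wistar rats (200–250 g) under urethane anaesthesia received a jugular vein injection of 4.7 mg/kg. The free-drug solution was in ethanol/PEG 400/tetraglycol/water. Heart blood (0.3 mL) was taken at set times, and plasma was extracted with dichloromethane using diclofenac as internal standard, then analysed by HPLC-ECD. A compartment model was fitted; AUC0–∞ by trapezoidal rule plus extrapolation, Cl = dose/AUC0–∞; n = 3.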

Series [11] in a line: Solubility of PK-L4 in aqueous and receptor media. It counts as physicochemical. The settings on record: compared: pH 7.4 PBS, pH 7.4 PBS containing 1% F-68, pH 7.4 PBS containing 1% F-127.

Consider `COc1cc(NS(C)(=O)=O)ccc1Nc1c2ccccc2nc2ccccc12` [Amsacrine], for which, in [1], the half-life in plasma was 20 to 30 min.

As to `COc1cccc2c1C(=O)c1c(O)c3c(c(O)c1C2=O)C[C@@](O)(C(=O)CO)C[C@@H]3O[C@H]1C[C@H](N)[C@H](O)[C@H](C)O1` [Doxorubicin solution, reference compound], the IC50 came out at 0.43 µg/mL (≈ 0.791 µM) in series [2]; 0.14 µg/mL (≈ 0.258 µM) in series [3]; 0.11 µg/mL (≈ 0.202 µM) in series [4]; 0.4 µg/mL (≈ 0.736 µM) in series [5]; 0.51 µg/mL (≈ 0.938 µM) in [6].

Turning to `COc1ccc(Nc2c3ccccc3nc3occ(Cl)c23)cc1` [PK-L4, 3-Chloro-4-[(4-methoxyphenyl)amino]furo[2,3-b]quinoline], the “Best-fitting release kinetics model” value in series [7] was “Higuchi order”. In addition, the IC50 in series [2] turned out to be 8.47 µg/mL (≈ 26.1 µM); in series [3], 0.04 µg/mL (≈ 0.123 µM); in series [4] it was 0.04 µg/mL (≈ 0.123 µM); in series [5], 0.11 µg/mL (≈ 0.339 µM); in series [6], 2.14 µg/mL (≈ 6.59 µM). Moreover, in [8], the “Main sites of PK-L4 deposition in tissues” value was “mainly located in the spine, followed by the lungs, brain, small intestine, and heart”. Besides, the “Solubility in water and biocompatible media” value in series [9] was “water insoluble”. This molecule had an AUC(0-inf) in series [10] of 1160 ± 87 ng·h/mL. The MRT in series [10] was determined as 61 ± 8.7 min. This molecule gave a Vd in [10] of 4.12 ± 0.395 L/kg. Besides, the clearance in series [10] was 67.9 mL/min/kg. Further, the half-life in [10] (half-life alpha, after intravenous bolus, rat plasma) was 4.68 ± 1.38 min. Further, the “Solubility of PK-L4 in receptor media” value in series [11] is listed as “pH 7.4 PBS containing 1% F-127 exhibited the best solubility”.
